Assay results as given in ChEMBL document CHEMBL1129731, “The chemistry of pseudomonic acid. 17. Dual-action C-1 oxazole derivatives of pseudomonic acid having an extended spectrum of antibacterial activity” (J Med Chem, 1996).
pIC50: −log10 of the molar value. In brackets after ≈: the same amount, converted by molar mass.

Experiments:
Staphylococcus aureus [1] = assay: Minimal inhibitory concentration against Staphylococcus aureus Smith; assay type: functional
Procedure, shortened: (§1)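 Broth microdilution in Mueller–Hinton broth; overnight broth cultures added to final 5 × 10^5 cfu/mL; incubated 37 °C, 18 h. MIC (µg/mL) taken as lowest concentration inhibiting growth.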

Mus musculus [2] = assay: Total […] dose against Staphylococcus aureus after po administration (1+5 hr post infection) to mouse; assay type: organism-based; conditions: in vivo
Procedure, shortened: (§2)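 CD1 male mice, groups of five, infected ip with S. aureus Smith, 1.3 × 10^10 cfu (po groups) or 5 × 10^9 cfu (sc groups); dosed po or sc at 1 + 5 h postinfection, 0.2 mL/mouse. CD50 = total dose protecting 50% of mice from death, scored day 2 postinfection.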

Mus musculus [3] = assay: Total […] dose against Staphylococcus aureus after sc administration (1+5 hr post infection) to mouse; assay type: organism-based; conditions: in vivo; procedure, shortened: as §2
Bacteroides fragilis = assay: compound was tested for antibacterial activity Bacteroides fragilis NCTC 10581.; assay type: functional
Enterobacter cloacae = assay: compound was tested for antibacterial activity against Ent. cloacae N1.; assay type: functional
Escherichia coli [4] = assay: compound was tested for antibacterial activity against Escherichia coli DC0.; assay type: functional
Escherichia coli [5] = assay: compound was tested for antibacterial activity against Escherichia coli DC2.; assay type: functional; procedure, shortened: as §1
Enterococcus faecalis = assay: compound was tested for antibacterial activity against Ent. faecalis I; assay type: functional; procedure, shortened: as §1
Haemophilus influenzae = assay: compound was tested for antibacterial activity against Haemophilus influenzae Q1.; assay type: functional
Procedure, shortened: (§3)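 Broth microdilution in Mueller–Hinton broth supplemented (final) with 5% heat-inactivated horse serum, 0.02 mg/mL hematin and 0.08 mg/mL NAD; inoculum 5 × 10^5 cfu/mL from overnight broth cultures; 37 °C for 18 h; MIC (µg/mL) read as lowest concentration inhibiting growth.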

Isoleucine--tRNA ligase [6] = target: T1, Isoleucine--tRNA ligase (Staphylococcus aureus, UniProt P41972); assay: Inhibitory activity against isoleucyl-tRNA synthetase (IRS) of Staphylococcus aureus; assay type: functional
T1 sequence (P41972 whole entry): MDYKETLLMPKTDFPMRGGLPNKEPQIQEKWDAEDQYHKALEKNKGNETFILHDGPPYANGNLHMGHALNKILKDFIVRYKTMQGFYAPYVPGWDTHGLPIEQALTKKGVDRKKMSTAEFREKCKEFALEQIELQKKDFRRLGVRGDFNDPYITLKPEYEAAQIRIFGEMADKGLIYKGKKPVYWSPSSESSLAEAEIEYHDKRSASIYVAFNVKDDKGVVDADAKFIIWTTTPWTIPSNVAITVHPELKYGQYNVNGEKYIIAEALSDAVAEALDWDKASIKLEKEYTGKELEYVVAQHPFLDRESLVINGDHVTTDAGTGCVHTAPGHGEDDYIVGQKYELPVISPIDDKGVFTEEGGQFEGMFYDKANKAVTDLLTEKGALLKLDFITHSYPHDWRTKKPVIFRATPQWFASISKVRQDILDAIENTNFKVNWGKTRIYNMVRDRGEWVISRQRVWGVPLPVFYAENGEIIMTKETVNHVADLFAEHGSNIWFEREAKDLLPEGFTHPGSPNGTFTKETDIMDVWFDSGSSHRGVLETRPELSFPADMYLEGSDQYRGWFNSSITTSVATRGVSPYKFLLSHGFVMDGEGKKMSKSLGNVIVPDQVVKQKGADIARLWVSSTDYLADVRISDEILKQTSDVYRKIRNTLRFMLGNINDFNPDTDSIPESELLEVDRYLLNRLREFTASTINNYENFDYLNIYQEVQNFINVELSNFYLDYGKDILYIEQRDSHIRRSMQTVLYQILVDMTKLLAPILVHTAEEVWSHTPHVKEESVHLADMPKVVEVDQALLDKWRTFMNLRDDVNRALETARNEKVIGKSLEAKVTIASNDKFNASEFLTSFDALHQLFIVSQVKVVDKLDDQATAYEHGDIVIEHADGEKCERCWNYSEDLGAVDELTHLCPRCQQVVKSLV

Klebsiella pneumoniae = assay: compound was tested for antibacterial activity against Klebsiella pneumoniae E70.; assay type: functional; procedure, shortened: as §1
Moraxella catarrhalis = assay: compound was tested for antibacterial activity against Moraxella catarrhalis 1502.; assay type: functional; procedure, shortened: as §3
Proteus mirabilis = assay: compound was tested for antibacterial activity against Pr. mirabilis C889.; assay type: functional; procedure, shortened: as §1
Pseudomonas aeruginosa = assay: compound was tested for antibacterial activity against Pseudomonas aeruginosa K799 wt.; assay type: functional; procedure, shortened: as §1
[7] = system: Staphylococcus epidermidis; assay: compound was tested for antibacterial activity aagainst Staphylococcus epidermidis PHLN 20.; assay type: functional; procedure, shortened: as §1
Streptococcus pneumoniae = assay: compound was tested for antibacterial activity against Strep. pneumoniae 1761.; assay type: functional; procedure, shortened: as §3
Staphylococcus aureus [8] = assay: compound was tested for antibacterial activity against Staphylococcus aureus F 89.; assay type: functional; procedure, shortened: as §1
Staphylococcus aureus [9] = assay: compound was tested for antibacterial activity against Staphylococcus aureus NCTC 6571.; assay type: functional; procedure, shortened: as §1
Streptococcus pyogenes = assay: compound was tested for antibacterial activity against Streptococcus pyogenes CN10.; assay type: functional; procedure, shortened: as §3
Staphylococcus aureus [10] = assay: compound was tested for antibacterial activity against Staphylococcus aureus C 37.; assay type: functional
Isoleucine--tRNA ligase [11] = target: T1, Isoleucine--tRNA ligase; assay: Inhibitory activity against isoleucyl-tRNA synthetase (IRS) of Staphylococcus aureus 11481; assay type: functional
Staphylococcus aureus [12] = assay: Minimum inhibitory activity against Staphylococcus aureus 11481; assay type: functional; procedure, shortened: as §1
Staphylococcus aureus [13] = assay: Minimum inhibitory activity against Staphylococcus aureus C 7; assay type: functional; procedure, shortened: as §1
Staphylococcus aureus [14] = assay: Minimum inhibitory activity against Staphylococcus aureus NCTC 6571; assay type: functional; procedure, shortened: as §1
Isoleucine--tRNA ligase [15] = target: T1, Isoleucine--tRNA ligase; assay: Inhibitory activity against isoleucyl-tRNA synthetase (IRS) of Staphylococcus aureus NCTC 6571

Row | MIC (Bacteroides fragilis) [µg/mL] | MIC (Enterobacter cloacae) [µg/mL] | MIC (Escherichia coli [4]) [µg/mL] | MIC (Escherichia coli [5]) [µg/mL] | MIC (Enterococcus faecalis) [µg/mL] | MIC (Haemophilus influenzae) [µg/mL] | pIC50 (Isoleucine--tRNA ligase [6]) | MIC (Klebsiella pneumoniae) [µg/mL] | MIC (Moraxella catarrhalis) [µg/mL] | MIC (Proteus mirabilis) [µg/mL] | MIC (Pseudomonas aeruginosa) [µg/mL] | MIC [7] [µg/mL] | MIC (Streptococcus pneumoniae) [µg/mL] | MIC (Staphylococcus aureus [8]) [µg/mL] | MIC (Staphylococcus aureus [9]) [µg/mL] | MIC (Streptococcus pyogenes) [µg/mL] | MIC (Staphylococcus aureus [10]) [µg/mL] | Compound | other results
1 | – | – | – | – | – | – | – | – | – | – | – | – | – | – | – | – | – | CC1(C)S[C@@H]2[C@H](NC(=O)[C@H](N)c3ccc(O)cc3)C(=O)N2[C@H]1C(=O)O [AMOXICILLIN] | MIC (Staphylococcus aureus [1]): 0.25 µg/mL (≈ 0.684 µM); CD50 (Mus musculus [2]): 0.24 mg/kg; CD50 (Mus musculus [3]): 0.28 mg/kg
2 | > 64 | 16 (≈ 32.4 µM) | 32 (≈ 64.7 µM) | < 0.06 | 32 (≈ 64.7 µM) | < 0.06 | 8.16 | 32 (≈ 64.7 µM) | < 0.06 | 64 (≈ 129 µM) | > 64 | < 0.06 | < 0.06 | > 64 | < 0.06 | < 0.06 | 32 (≈ 64.7 µM) | C/C(=C\c1ncc(-c2cc([N+](=O)[O-])cs2)o1)C[C@@H]1OC[C@H](C[C@@H]2O[C@H]2[C@@H](C)[C@H](C)O)[C@@H](O)[C@H]1O | –
3 | > 64 | 32 (≈ 65.5 µM) | 64 (≈ 131 µM) | < 0.06 | 32 (≈ 65.5 µM) | 0.25 (≈ 0.512 µM) | 8.10 | > 64 | 1 (≈ 2.05 µM) | > 64 | > 64 | 0.125 (≈ 0.256 µM) | < 0.06 | > 64 | 0.125 (≈ 0.256 µM) | 0.125 (≈ 0.256 µM) | > 64 | C/C(=C\c1ncc(-c2ccc([N+](=O)[O-])cc2)o1)C[C@@H]1OC[C@H](C[C@@H]2O[C@H]2[C@@H](C)[C@H](C)O)[C@@H](O)[C@H]1O | –
4 | 2 (≈ 4.04 µM) | > 64 | > 64 | < 0.06 | > 64 | < 0.06 | – | > 64 | < 0.06 | > 64 | > 64 | < 0.06 | < 0.06 | 8 (≈ 16.2 µM) | 0.125 (≈ 0.253 µM) | < 0.06 | 8 (≈ 16.2 µM) | C/C(=C\c1ncc(-c2ccc([N+](=O)[O-])s2)o1)C[C@@H]1OC[C@H](C[C@@H]2O[C@H]2[C@@H](C)[C@H](C)O)[C@@H](O)[C@H]1O | pIC50 (Isoleucine--tRNA ligase [11]): 6.62; MIC (Staphylococcus aureus [12]): 8 µg/mL (≈ 16.2 µM); MIC (Staphylococcus aureus [13]): 32 µg/mL (≈ 64.7 µM); MIC (Staphylococcus aureus [14]): 0.13 µg/mL (≈ 0.263 µM); pIC50 (Isoleucine--tRNA ligase [15]): 8.18
